Measured values: ChEMBL document CHEMBL3862041, “Discovery of Novel Bruton's Tyrosine Kinase (BTK) Inhibitors Bearing a N,9-Diphenyl-9H-purin-2-amine Scaffold” (ACS Med Chem Lett, 2016)

Key:
[1] = Antiproliferative activity against human Ramos cells after 48 hrs by CCK-8 assay; type: functional, cell-based
How it was run: (§1)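 Dose-response curves run at five concentrations in Ramos and Raji B-cell leukemia lines, with viability read by the CCK-8 method. IC50 is the concentration in micromolar that inhibits cell growth by 50%, taken from these curves.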

[2] = biological target: Tyrosine-protein kinase BTK (Homo sapiens, UniProt Q06187); experiment: Inhibition of recombinant human N-terminal His-tagged BTK expressed in baculovirus infected sf9 cells using poly(4:1 Glu,Tyr) as substrate by ADP-Glo kinase assay
Tyrosine-protein kinase BTK, sequence (Q06187 whole entry): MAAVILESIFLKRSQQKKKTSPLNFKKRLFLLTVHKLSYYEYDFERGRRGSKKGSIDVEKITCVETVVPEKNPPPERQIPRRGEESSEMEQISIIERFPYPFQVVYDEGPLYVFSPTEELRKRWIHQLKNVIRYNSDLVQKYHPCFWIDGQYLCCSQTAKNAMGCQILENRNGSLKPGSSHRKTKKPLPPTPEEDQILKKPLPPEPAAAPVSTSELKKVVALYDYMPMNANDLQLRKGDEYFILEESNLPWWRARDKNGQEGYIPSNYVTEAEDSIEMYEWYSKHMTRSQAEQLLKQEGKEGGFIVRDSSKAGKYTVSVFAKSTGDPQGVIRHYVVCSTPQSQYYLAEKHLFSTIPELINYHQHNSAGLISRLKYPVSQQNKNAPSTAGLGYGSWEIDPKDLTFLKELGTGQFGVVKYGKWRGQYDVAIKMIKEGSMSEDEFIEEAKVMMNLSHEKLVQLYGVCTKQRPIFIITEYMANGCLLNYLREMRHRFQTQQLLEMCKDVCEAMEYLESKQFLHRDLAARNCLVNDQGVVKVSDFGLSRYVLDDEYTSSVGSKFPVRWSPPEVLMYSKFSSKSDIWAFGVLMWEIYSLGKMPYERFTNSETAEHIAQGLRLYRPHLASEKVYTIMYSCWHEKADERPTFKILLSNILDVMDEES

[3] = biological target: T1, Tyrosine-protein kinase JAK3 (Homo sapiens, UniProt P52333); experiment: Inhibition of JAK3 (unknown origin)
T1 sequence (P52333 whole entry): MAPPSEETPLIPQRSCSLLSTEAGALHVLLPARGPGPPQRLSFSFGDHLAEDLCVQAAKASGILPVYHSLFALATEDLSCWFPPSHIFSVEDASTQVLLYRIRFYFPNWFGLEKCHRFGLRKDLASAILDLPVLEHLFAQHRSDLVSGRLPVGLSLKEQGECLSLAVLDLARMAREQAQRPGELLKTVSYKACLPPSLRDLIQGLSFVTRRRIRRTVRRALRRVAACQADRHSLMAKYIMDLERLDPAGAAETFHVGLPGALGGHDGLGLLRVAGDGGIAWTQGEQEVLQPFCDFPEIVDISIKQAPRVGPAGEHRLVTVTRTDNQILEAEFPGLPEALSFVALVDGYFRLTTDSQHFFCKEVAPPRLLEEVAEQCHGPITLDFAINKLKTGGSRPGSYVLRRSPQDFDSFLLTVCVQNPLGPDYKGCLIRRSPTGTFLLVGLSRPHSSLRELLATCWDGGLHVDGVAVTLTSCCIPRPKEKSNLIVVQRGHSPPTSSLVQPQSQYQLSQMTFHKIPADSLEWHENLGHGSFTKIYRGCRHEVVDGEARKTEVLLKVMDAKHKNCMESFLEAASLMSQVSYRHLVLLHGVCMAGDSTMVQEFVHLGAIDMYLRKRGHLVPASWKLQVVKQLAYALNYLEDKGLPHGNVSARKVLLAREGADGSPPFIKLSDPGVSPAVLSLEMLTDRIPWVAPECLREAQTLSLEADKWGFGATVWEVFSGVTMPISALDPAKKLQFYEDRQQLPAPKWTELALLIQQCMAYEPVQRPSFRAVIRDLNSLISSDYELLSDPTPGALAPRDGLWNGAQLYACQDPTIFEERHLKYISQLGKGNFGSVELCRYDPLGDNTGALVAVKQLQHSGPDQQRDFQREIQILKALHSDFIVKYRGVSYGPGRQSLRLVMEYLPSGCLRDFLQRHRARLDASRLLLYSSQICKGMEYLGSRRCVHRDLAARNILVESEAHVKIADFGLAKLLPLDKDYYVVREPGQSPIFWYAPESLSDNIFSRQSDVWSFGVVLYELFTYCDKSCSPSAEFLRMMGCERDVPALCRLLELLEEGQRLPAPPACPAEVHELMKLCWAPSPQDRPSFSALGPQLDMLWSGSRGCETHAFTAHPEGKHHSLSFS

[4] = Antiproliferative activity against human Raji cells after 48 hrs by CCK-8 assay; type: functional, cell-based; how it was run: as §1
Ramos [5] = experiment: Induction of apoptosis in human Ramos cells assessed as viable cells at 10 uM after 48 hrs by annexin V-FITC/propidium iodide staining based flow cytometry relative to control; type: functional; conditions: for viability at 10 µM: Homo sapiens, Ramos, 48 h, read-out: Activity
How it was run: (§2)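 Ramos cells exposed for 48 h to the indicated compound concentrations. Cells then stained with annexin V/FITC and analysed by flow cytometry for apoptosis.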

Ramos [6] = experiment: Induction of apoptosis in human Ramos cells assessed as early apoptotic cells at 10 uM after 48 hrs by annexin V/FITC propidium iodide staining based flow cytometry relative to control; type: functional; how it was run: as §2
Ramos [7] = experiment: Induction of apoptosis in human Ramos cells assessed as late apoptotic cells at 10 uM after 48 hrs by annexin V/FITC propidium iodide staining based flow cytometry relative to control; type: functional; how it was run: as §2
Ramos [8] = experiment: Induction of apoptosis in human Ramos cells assessed as necrotic cells at 10 uM after 48 hrs by annexin V/FITC propidium iodide staining based flow cytometry relative to control; type: functional; how it was run: as §2
[9] = Cell cycle arrest in human Ramos cells assessed as accumulation at G0/G1 phase at 10 uM by propidium iodide staining based flow cytometry (reference value: 56.19%); type: functional
How it was run: (§3)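 Ramos cells treated, then cell-cycle phase distribution (G0/G1, S, G2/M) measured by flow cytometry. Three separate experiments, expressed as mean±standard deviation.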

[10] = Cell cycle arrest in human Ramos cells assessed as accumulation at S phase at 10 uM by propidium iodide staining based flow cytometry (reference value: 42.23%); type: functional; how it was run: as §3
[11] = Cell cycle arrest in human Ramos cells assessed as accumulation at G2/M phase at 10 uM by propidium iodide staining based flow cytometry (reference value: 1.58%); type: functional; how it was run: as §3

SMILES | IC50 [1] [µM] | IC50 [2] [µM] | IC50 [3] [µM] | IC50 [4] [µM] | viability at 10 µM (Ramos [5]) [%] | Activity (Ramos [6]) [%] | Activity (Ramos [7]) [%] | Activity (Ramos [8]) [%] | Activity [9] [%] | Activity [10] [%] | Activity [11] [%] | Activity (Ramos [5]) [%]
C=CC(=O)Nc1cccc(-n2cnc3cnc(Nc4ccc(OCCCN5CCOCC5)cc4)nc32)c1 | 7.75 | 0.0004 | 0.0726 | 12.6 | 44.9 | 41.9 | 10.9 | 2.2 | 41 | 52.4 | 6.61 | 
C=CC(=O)Nc1cccc(-n2cnc3cnc(Nc4ccc(N5CCN(S(C)(=O)=O)CC5)cc4OC)nc32)c1 | 38.6 | > 0.1 | > 0.1 | 21.9 |  |  |  |  |  |  |  | 
C=CC(=O)Nc1cccc(-n2cnc3cnc(Nc4ccc(N5CCN(CC)CC5)cc4OC)nc32)c1 | > 40 | > 0.1 | > 0.1 | > 40 |  |  |  |  |  |  |  | 
C=CC(=O)Nc1cccc(-n2c(=O)[nH]c3cnc(Nc4ccc(N5CCN(CC)CC5)cc4)nc32)c1 | 35.2 | > 0.1 | > 0.1 | 11.9 |  |  |  |  |  |  |  | 
C=CC(=O)N1CCC[C@@H](n2nc(-c3ccc(Oc4ccccc4)cc3)c3c(N)ncnc32)C1 [IBRUTINIB] | 8.11 |  |  | 15.2 |  | 37 |  | 0.1 | 46.4 | 53.5 | 0.15 | 62
C=CC(=O)Nc1cccc(-n2cnc3cnc(Nc4ccc(N5CCN(C(C)=O)C(C)C5)cc4)nc32)c1 (stereo unspecified) | > 40 | 0.0005 | 0.0612 | 24.2 |  |  |  |  |  |  |  | 
C=CC(=O)Nc1cccc(-n2cnc3cnc(Nc4ccc(N5CCN(C)CC5)cc4OC)nc32)c1 | 13.2 | > 0.1 | > 0.1 | 13.7 |  |  |  |  |  |  |  | 
C=CC(=O)Nc1cccc(-n2c(=O)[nH]c3cnc(Nc4ccc(N5CCOCC5)cc4OC)nc32)c1 | 39.1 | > 0.1 | > 0.1 | > 40 |  |  |  |  |  |  |  | 
C=CC(=O)Nc1cccc(Nc2nc(Nc3ccc(OCCOC)cc3)ncc2F)c1 [SPEBRUTINIB] | 15.1 |  |  | 25.3 | 54.2 | 21.1 | 20.4 | 4.3 | 31 | 47.9 | 20.9 | 
C=CC(=O)Nc1cccc(-n2cnc3cnc(Nc4ccc(N5CCN(S(C)(=O)=O)CC5)cc4)nc32)c1 | > 40 | 0.0171 | 0.0701 | > 40 |  |  |  |  |  |  |  | 
C=CC(=O)Nc1cccc(-n2cnc3cnc(Nc4ccc(N5CCN(S(C)(=O)=O)C(C)C5)cc4)nc32)c1 (stereo unspecified) | > 40 | 0.0132 | 0.0831 | 31.7 |  |  |  |  |  |  |  | 
C=CC(=O)Nc1cccc(-n2cnc3cnc(Nc4ccc(N5CCN(CC)CC5)cc4)nc32)c1 | 12.1 | 0.0005 | 0.0675 | 19.5 |  |  |  |  |  |  |  | 
C=CC(=O)Nc1cccc(-n2cnc3cnc(Nc4ccc(N5CCN(C)CC5)cc4)nc32)c1 | 8.22 | 0.0102 | 0.0671 | 7.55 |  |  |  |  |  |  |  | 
C=CC(=O)Nc1cccc(-n2cnc3cnc(Nc4ccc(OC)cc4)nc32)c1 | > 40 | 0.0971 | 0.0672 | 31.2 |  |  |  |  |  |  |  | 
C=CC(=O)Nc1cccc(-n2cnc3cnc(Nc4ccc(N5CCOCC5)cc4)nc32)c1 | 11.3 | 0.0151 | > 0.1 | 11.8 |  |  |  |  |  |  |  | 
